Experiments:
[1] = tested on: GABA transporter 3 (mGAT3, slc6a13, Mus musculus); test: Inhibition of mouse GAT3 expressed in HEK cells assessed as remaining [3H]-GABA uptake at 100 uM after 25 mins by liquid scintillation counting analysis relative to control; conditions: HEK293
HEK293 = test: Inhibition of mouse GAT4 expressed in HEK cells assessed as remaining [3H]-GABA uptake at 100 uM after 25 mins by liquid scintillation counting analysis relative to control; format: cell-based
How it was run: (§1)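 The assay used the standardized [³H]GABA uptake format in HEK lines, each stably expressing one murine GAT subtype (mGAT1, mGAT2, mGAT3 or mGAT4). The value is the remaining [³H]GABA uptake with 100 μM test compound present.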

[2] = target: Sodium- and chloride-dependent GABA transporter 1 (Mus musculus, UniProt P31648); format: cell-based, HEK293
[3] = tested on: Betaine/GABA transporter BGT1 (mGAT2, slc6a12, Mus musculus); test: Inhibition of mouse GAT2 expressed in HEK cells assessed as remaining [3H]-GABA uptake at 100 uM after 25 mins by liquid scintillation counting analysis relative to control; conditions: HEK293
[4] = target: Sodium- and chloride-dependent GABA transporter 1 (Mus musculus) (UniProt P31648); test: Inhibition of mouse GAT1 expressed in HEK cells assessed as remaining [3H]-GABA uptake at 100 uM after 25 mins by liquid scintillation counting analysis relative to control; format: cell-based; conditions: HEK293
How it was run: as §1

cells = format: cell-based; conditions: HEK293

Row | SMILES | Activity [1] [%] | IC50 [2] [µM] | Activity [3] [%] | Activity [4] [%] | IC50 (cells) [µM] | Activity (HEK293) [%]
1 | Cc1ccsc1C(=CCCN1CCC[C@@H](C(=O)O)C1)c1sccc1C | – | – | – | – | – | 73.4
2 | O=C(c1cccc(F)c1)c1cc(F)ccc1/C=C/OCCN1CCCC(C(=O)O)C1 (configuration not stated) | 51.5 | – | 62.9 | 67.5 | – | 67.6
3 | O=C(c1ccccc1F)c1ccc(F)cc1/C=C/OCCN1CCCC(C(=O)O)C1 (configuration not stated) | 57.6 | 8.13 | 68.6 | – | – | 52.1
4 | O=C(c1cccc(F)c1)c1ccc(F)cc1/C=C/OCCN1CCCC(C(=O)O)C1 (configuration not stated) | – | 29.5 | – | – | 200 | –
5 | O=C(O)C1CCCN(CCO/C=C/c2cc(F)ccc2Cc2ccc(F)cc2)C1 (configuration not stated) | 62 | 8.91 | 58.1 | – | 93.3 | –
6 | O=C(c1ccccc1F)c1cc(F)ccc1/C=C/OCCN1CCCC(C(=O)O)C1 (configuration not stated) | – | 10.7 | – | – | 67.6 | –
7 | O=C(c1ccc(F)cc1)c1ccc(F)cc1/C=C\OCCN1CCCC(C(=O)O)C1 (configuration not stated) | 79.5 | 7.59 | 70.2 | – | – | 82.2
8 | O=C(c1ccc(F)cc1)c1ccc(F)cc1/C=C/OCCN1CCCC(C(=O)O)C1 (configuration not stated) | 97.7 | 20.9 | 61.2 | – | – | 94.3
9 | O=C(O)C1CCCN(CCO/C=C/c2cc(F)ccc2Cc2cccc(F)c2)C1 (configuration not stated) | 59.3 | 6.76 | 70.5 | – | – | 51.8
10 | O=C(c1ccccc1F)c1ccc(F)cc1/C=C\OCCN1CCCC(C(=O)O)C1 (configuration not stated) | 83.2 | 3.02 | 74.5 | – | – | 86.3
11 | O=C(O)C1CCCN(CCO/C=C/c2ccc(F)cc2Cc2ccc(F)cc2)C1 (configuration not stated) | 49.3 | 4.57 | 71.6 | – | – | 63.7
12 | O=C(c1ccccc1)c1ccccc1/C=C/OCCN1CCCC(C(=O)O)C1 (configuration not stated) | 55.9 | 25.1 | 67.5 | – | – | 79.8
13 | O=C(c1ccccc1)c1ccccc1/C=C\OCCN1CCCC(C(=O)O)C1 (configuration not stated) | 59.8 | 7.08 | 72.3 | – | – | 72.4
14 | O=C(O)C1CCCN(CCO/C=C/c2ccccc2Cc2ccccc2)C1 (configuration not stated) | – | 4.17 | 60.2 | – | 31.6 | –
15 | O=C(O)C1CCCN(CCO/C=C/c2cc(F)ccc2Cc2ccccc2F)C1 (configuration not stated) | 83.7 | 10.2 | 47.8 | – | – | 53.8

The next lines start with results.

Row | Activity [1] [%] | IC50 [2] [µM] | Activity [3] [%] | Activity [4] [%] | IC50 (cells) [µM] | SMILES | Activity (HEK293) [%]
16 | 59.8 | 0.339 | 73 | – | – | O=C(c1ccc(F)cc1)c1cc(F)ccc1/C=C\OCCN1CCCC(C(=O)O)C1 (configuration not stated) | 44.8
17 | – | 1.1 | – | – | – | O=C(O)C1CCCN(CCO/C=C\c2cc(F)ccc2Cc2ccc(F)cc2)C1 (configuration not stated) | 50.3
18 | – | 0.1 | – | – | – | O=C(O)[C@@H]1CCCN(CCOCCc2ccccc2Cc2ccccc2)C1 | –
19 | – | 0.0141 | – | – | – | Cc1ccsc1C(=COCCN1CCC[C@@H](C(=O)O)C1)c1sccc1C | –
20 | – | 0.692 | – | – | 275 | O=C(O)[C@@H]1CCCN(CCC=C(c2ccccc2)c2ccccc2)C1 | –
21 | – | 0.302 | 60.3 | – | – | O=C(O)C1CCCN(CCO/C=C\c2cc(F)ccc2Cc2cccc(F)c2)C1 (configuration not stated) | 56
22 | 80.1 | 2.69 | 57.5 | – | 58.9 | O=C(O)C1CCCN(CCO/C=C/c2ccc(F)cc2Cc2ccccc2F)C1 (configuration not stated) | –
23 | 68.8 | 1.86 | 71.4 | – | – | O=C(c1ccc(F)cc1)c1cc(F)ccc1/C=C/OCCN1CCCC(C(=O)O)C1 (configuration not stated) | 72.7
24 | 43.5 | 0.759 | – | – | – | O=C(c1ccccc1F)c1cc(F)ccc1/C=C\OCCN1CCCC(C(=O)O)C1 (configuration not stated) | 45.1
25 | – | 0.631 | 80.1 | – | 60.3 | O=C(O)C1CCCN(CCO/C=C\c2ccc(F)cc2Cc2ccccc2F)C1 (configuration not stated) | –
26 | – | 1.17 | 64.8 | – | 25.7 | O=C(O)C1CCCN(CCO/C=C\c2ccc(F)cc2Cc2ccc(F)cc2)C1 (configuration not stated) | –
27 | 83.6 | 2.63 | 96.1 | – | – | O=C(c1cccc(F)c1)c1ccc(F)cc1/C=C\OCCN1CCCC(C(=O)O)C1 (configuration not stated) | 52.1
28 | 56 | 0.398 | 68.6 | – | – | O=C(O)C1CCCN(CCO/C=C\c2ccccc2Cc2ccccc2)C1 (configuration not stated) | 66
29 | – | 0.302 | 71.1 | – | 49 | O=C(O)C1CCCN(CCO/C=C\c2cc(F)ccc2Cc2ccccc2F)C1 (configuration not stated) | –
30 | 52.7 | 0.794 | 56.9 | – | – | O=C(c1cccc(F)c1)c1cc(F)ccc1/C=C\OCCN1CCCC(C(=O)O)C1 (configuration not stated) | 45.2

Reference: ChEMBL document CHEMBL2385039 (Bioorg Med Chem, 2013)
